In ChEMBL document CHEMBL1687899, “Structure-activity relationships in nucleotide oligomerization domain 1 (Nod1) agonistic γ-glutamyldiaminopimelic acid derivatives” (J Med Chem, 2011):

Molecular target: T1, Nucleotide-binding oligomerization domain-containing protein 1 (Homo sapiens, UniProt Q9Y239)
T1 sequence (Q9Y239 whole entry): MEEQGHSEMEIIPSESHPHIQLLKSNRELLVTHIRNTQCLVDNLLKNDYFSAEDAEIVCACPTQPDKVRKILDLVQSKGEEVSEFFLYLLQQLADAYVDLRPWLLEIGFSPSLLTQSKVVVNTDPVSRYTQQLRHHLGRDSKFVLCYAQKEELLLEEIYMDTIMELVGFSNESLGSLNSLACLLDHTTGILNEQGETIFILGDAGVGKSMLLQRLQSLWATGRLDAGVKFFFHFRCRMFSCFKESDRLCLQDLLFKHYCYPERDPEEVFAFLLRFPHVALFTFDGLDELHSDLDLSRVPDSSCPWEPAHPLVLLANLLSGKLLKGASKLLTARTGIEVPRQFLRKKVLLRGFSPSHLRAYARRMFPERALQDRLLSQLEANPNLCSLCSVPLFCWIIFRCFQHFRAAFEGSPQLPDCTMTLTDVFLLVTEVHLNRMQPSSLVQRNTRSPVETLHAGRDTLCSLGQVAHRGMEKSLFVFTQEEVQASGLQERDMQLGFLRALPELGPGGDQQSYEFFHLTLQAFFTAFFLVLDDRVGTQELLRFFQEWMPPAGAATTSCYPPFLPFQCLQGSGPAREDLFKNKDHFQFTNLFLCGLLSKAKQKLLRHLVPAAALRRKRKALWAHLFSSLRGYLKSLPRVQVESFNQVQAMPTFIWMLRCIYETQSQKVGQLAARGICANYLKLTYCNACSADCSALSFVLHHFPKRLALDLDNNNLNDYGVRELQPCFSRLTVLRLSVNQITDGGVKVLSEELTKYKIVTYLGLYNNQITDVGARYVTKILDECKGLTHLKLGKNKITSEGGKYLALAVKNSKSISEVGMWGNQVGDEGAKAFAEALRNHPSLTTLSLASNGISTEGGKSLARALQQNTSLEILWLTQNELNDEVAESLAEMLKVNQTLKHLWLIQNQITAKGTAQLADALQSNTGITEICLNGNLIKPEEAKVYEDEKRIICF
Test: Agonist activity at human NOD-1 expressed in human HEK293 cells assessed as NF-kappaB induction by spectrophotometric analysis
Format: functional, cell-based
How it was run: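 HEK-Blue cells (HEK293 stably transfected with human Nod1 and an NF-κB/AP-1-inducible secreted alkaline phosphatase reporter) were kept in selection medium with zeocin and normocin. Cells at ~10^5 cells/mL were grown to confluency and then given graded compound concentrations. Supernatant sAP was read spectrophotometrically at 620 nm with an alkaline phosphatase-specific chromogen.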

| EC50 | Compound |
| --- | --- |
| 0.023 nM | CCCCCCCCCCCCN[C@H](CCC(=O)NC(CCCC(N)C(=O)O)C(=O)O)C(=O)O (stereo partly specified) |
| 0.37 nM | CCCCCCCCCCCC(=O)N[C@H](CCC(=O)NCCCC[C@@H](N)C(=O)O)C(=O)O |
| > 100 nM | CCCCCCCCCCCC(=O)N[C@H](CCC(=O)NC(CCCCC(=O)O)C(=O)O)C(=O)O (stereo partly specified) |
| 0.622 nM | CCCCCCCCCCCC(=O)N[C@H](CCC(=O)NC(CCCC(NC(=N)N)C(=O)O)C(=O)O)C(=O)O (stereo partly specified) |
| 1.31 nM | CCCCCCCCCCCC(=O)N[C@H](CCC(=O)NC(CCCC1NC(N)=NC1=O)C(=O)O)C(=O)O (stereo partly specified) |
| > 100 nM | CCCCCCCCCCCC(=O)N[C@H](CCC(=O)N[C@H](CCCCN)C(=O)O)C(=O)O |
